Measured values reported in ChEMBL document CHEMBL1157140, “Design and synthesis of trans 2-(furan-2-yl)vinyl heteroaromatic iodides with antitumour activity” (2008).

These compounds were tested on MCF7 (assay: Cytotoxicity against human MCF7 cells after 3 days by MTT assay). Settings: MCF7, 72 h.
Type: functional
Method in brief: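 MCF7 cells kept in medium with heat-inactivated foetal bovine serum, 2 mM L-alanyl-L-glutamine and penicillin–streptomycin at 37 °C, 5% CO₂. Seeded at 5 × 10³ cells/0.33 cm², then dosed after 24 h at final 0.01–100. Incubated 3 days, then MTT read at 570 nm. Each point averages 8 wells; untreated cells serve as control.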

Compound	GI50 [nM]
Cn1cc[n+](C)c1/C=C/c1ccc(-c2ccccc2Cl)o1	1380
C(=C\c1ccco1)/c1cccc(/C=C/c2ccco2)n1	2510
Cn1cc[n+](C)c1/C=C/c1ccc(Br)o1	39800
Cn1cc[n+](C)c1/C=C/c1ccc(-c2cccc(Cl)c2)o1	1740
C[n+]1ccccc1/C=C/c1ccc(-c2cc(C(F)(F)F)ccc2Cl)o1	331
C[n+]1ccccc1/C=C/c1ccc(-c2ccc(Br)cc2)o1	1000
C[n+]1ccccc1/C=C/c1ccc(Br)o1	7940
COc1ccc(-c2ccc(/C=C/c3ccc4ccccc4[n+]3C)o2)cc1Cl	191
C[n+]1ccccc1/C=C/c1ccc(-c2ccc(Cl)cc2)o1	219
Cc1ccc(/C=C/c2n(C)cc[n+]2C)o1	33100
C[n+]1ccccc1/C=C/c1ccc(-c2ccc(Cl)cc2Cl)o1	126
Cn1cc[n+](C)c1/C=C/c1ccco1	100000
C[n+]1ccccc1/C=C/c1ccc(-c2cccc(Cl)c2)o1	135
C[n+]1ccccc1/C=C/c1ccc(-c2ccc(Cl)c(Cl)c2)o1	380
Cn1cc[n+](C)c1/C=C/c1ccc(-c2cc(Cl)ccc2Cl)o1	191
COc1ccc(-c2ccc(/C=C/c3cccc[n+]3C)o2)cc1Cl	66.1
Cn1cc[n+](C)c1/C=C/c1ccc(-c2ccc(Cl)cc2)o1	631
C[n+]1ccccc1/C=C/c1ccc(-c2ccccc2Cl)o1	2240
C[n+]1c(/C=C/c2ccc(-c3cccc(Cl)c3)o2)ccc2ccccc21	57.5
C[n+]1c(/C=C/c2ccc(-c3ccc(Cl)cc3[N+](=O)[O-])o2)ccc2ccccc21	1740
C[n+]1ccccc1/C=C/c1ccco1	70800
C[n+]1c(/C=C/c2ccc(-c3ccc(Cl)cc3)o2)ccc2ccccc21	126
COc1ccc(-c2ccc(/C=C/c3n(C)cc[n+]3C)o2)cc1Cl	224
C[n+]1ccccc1/C=C/c1ccc(-c2cc(Cl)ccc2Cl)o1	38
Cn1cc[n+](C)c1/C=C/c1ccc(-c2ccc(Br)cc2)o1	617
C[n+]1c(/C=C/c2ccc(Br)o2)ccc2ccccc21	3160
